{"source": "ChEMBL document CHEMBL4325893", "about": "“Synthesis and antibacterial profiles of targeted triclosan derivatives” (2019)", "key": {"Enterococcus faecium": {"system": "Enterococcus faecium", "assay": "Antibacterial activity against Enterococcus faecium ATCC 19434 after 18 hrs", "assay_type": "functional", "conditions": "ATCC 19434, 18 h", "how_it_was_run": "(§1)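 Broth microdilution in Nutrient Broth No. 2; stocks in ethanol diluted to 0.01–128 µg/ml (triclosan) or 0.25–256 µg/ml (glycosides). Overnight 37 °C NB2 cultures diluted 1 in 10^4 in saline and added to the dilutions. Incubation at 37 °C with agitation, OD read every 15 min; MIC is the lowest concentration preventing any OD rise after 18 h.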"}, "[1]": {"assay": "Antibacterial activity against Salmonella enterica subspecies enterica serotype Indiana OCC 597 after 18 hrs", "assay_type": "functional, Salmonella enterica subsp. enterica serovar Indiana", "conditions": "OCC 597, 18 h", "how_it_was_run": "as §1"}, "Streptococcus pneumoniae": {"system": "Streptococcus pneumoniae", "assay": "Antibacterial activity against Streptococcus pneumoniae 6305 after 18 hrs", "assay_type": "functional", "conditions": "Streptococcus pneumoniae, 6305, 18 h", "how_it_was_run": "(§2)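 Broth microdilution in Nutrient Broth No. 2. Ethanol stocks were diluted in broth to 0.01–128 µg/ml for triclosan and 0.25–256 µg/ml for glycosides. Overnight 37°C NB2 cultures were diluted 1 in 10^4 in saline and added to the wells. Plates were incubated at 37°C with OD read every 15 min after agitation. MIC was the lowest concentration giving no OD increase at 18 h.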"}, "Proteus vulgaris": {"system": "Proteus vulgaris", "assay": "Antibacterial activity against Proteus vulgaris OCC 195 after 18 hrs", "assay_type": "functional", "conditions": "OCC 195, 18 h", "how_it_was_run": "as §1"}, "Escherichia coli [2]": {"system": "Escherichia coli", "assay": "Antibacterial activity against Escherichia coli ATCC 25922 after 18 hrs", "assay_type": "functional", "conditions": "ATCC 25922, 18 h", "how_it_was_run": "as §1"}, "[3]": {"assay": "Antibacterial activity against Enterobacter cloacae ATCC 13047 after 18 hrs", "assay_type": "functional, Enterobacter cloacae subsp. cloacae", "conditions": "ATCC 13047, 18 h", "how_it_was_run": "as §1"}, "[4]": {"assay": "Antibacterial activity against Salmonella enterica subspecies enterica serotype Infantis OCC 2133 after 18 hrs", "assay_type": "functional, Salmonella enterica subsp. enterica serovar Infantis", "conditions": "OCC 2133, 18 h", "how_it_was_run": "as §1"}, "Pseudomonas aeruginosa": {"system": "Pseudomonas aeruginosa", "assay": "Antibacterial activity against Pseudomonas aeruginosa ATCC 27853 after 18 hrs", "assay_type": "functional", "conditions": "ATCC 27853, 18 h", "how_it_was_run": "as §1"}, "Hafnia alvei": {"system": "Hafnia alvei", "assay": "Antibacterial activity against Hafnia alvei 13337 after 18 hrs", "assay_type": "functional", "conditions": "Hafnia alvei, 13337, 18 h", "how_it_was_run": "as §1"}, "Staphylococcus aureus [5]": {"system": "Staphylococcus aureus", "assay": "Antibacterial activity against Staphylococcus aureus NCTC 13758 after 18 hrs", "assay_type": "functional", "conditions": "NCTC 13758, 18 h", "how_it_was_run": "as §1"}, "Streptococcus pyogenes": {"system": "Streptococcus pyogenes", "assay": "Antibacterial activity against Streptococcus pyogenes ATCC 19615 after 18 hrs", "assay_type": "functional", "conditions": "ATCC 19615, 18 h", "how_it_was_run": "as §2"}, "Staphylococcus aureus [6]": {"system": "Staphylococcus aureus", "assay": "Antibacterial activity against Staphylococcus aureus OCC 104 after 18 hrs", "assay_type": "functional", "conditions": "OCC 104, 18 h", "how_it_was_run": "as §1"}, "Citrobacter freundii": {"system": "Citrobacter freundii", "assay": "Antibacterial activity against Citrobacter freundii 8090 after 18 hrs", "assay_type": "functional", "conditions": "Citrobacter freundii, 8090, 18 h", "how_it_was_run": "as §1"}, "Aeromonas hydrophila": {"system": "Aeromonas hydrophila", "assay": "Antibacterial activity against Aeromonas hydrophila OCC 778 after 18 hrs", "assay_type": "functional", "conditions": "OCC 778, 18 h", "how_it_was_run": "as §1"}, "Salmonella enteritidis": {"system": "Salmonella enteritidis", "assay": "Antibacterial activity against Salmonella enterica subspecies enterica serotype Enteritidis 13076 after 18 hrs", "assay_type": "functional, Salmonella enterica subsp. enterica serovar Enteritidis", "conditions": "Salmonella enterica, 13076, 18 h", "how_it_was_run": "as §1"}, "Proteus mirabilis": {"system": "Proteus mirabilis", "assay": "Antibacterial activity against Proteus mirabilis ATCC 12453 after 18 hrs", "assay_type": "functional", "conditions": "ATCC 12453, 18 h", "how_it_was_run": "as §1"}, "Klebsiella aerogenes": {"system": "Klebsiella aerogenes", "assay": "Antibacterial activity against Klebsiella aerogenes NCTC 8167 after 18 hrs", "assay_type": "functional", "conditions": "NCTC 8167, 18 h", "how_it_was_run": "as §1"}, "Klebsiella pneumoniae [7]": {"system": "Klebsiella pneumoniae", "assay": "Antibacterial activity against Klebsiella pneumoniae ATCC 10031 after 18 hrs", "assay_type": "functional", "conditions": "ATCC 10031, 18 h", "how_it_was_run": "as §1"}, "Staphylococcus aureus [8]": {"system": "Staphylococcus aureus", "assay": "Antibacterial activity against Staphylococcus aureus OCC 106 after 18 hrs", "assay_type": "functional", "conditions": "OCC 106, 18 h", "how_it_was_run": "as §1"}, "Staphylococcus aureus [9]": {"system": "Staphylococcus aureus", "assay": "Antibacterial activity against Staphylococcus aureus ATCC 9144 after 18 hrs", "assay_type": "functional", "conditions": "ATCC 9144, 18 h", "how_it_was_run": "as §1"}, "Staphylococcus aureus [10]": {"system": "Staphylococcus aureus", "assay": "Antibacterial activity against Staphylococcus aureus ATCC 6538 after 18 hrs", "assay_type": "functional", "conditions": "ATCC 6538, 18 h", "how_it_was_run": "as §1"}, "[11]": {"system": "Staphylococcus saprophyticus", "assay": "Antibacterial activity against Staphylococcus saprophyticus ATCC 15305 after 18 hrs", "assay_type": "functional", "conditions": "ATCC 15305, 18 h", "how_it_was_run": "as §2"}, "Bacillus cereus": {"system": "Bacillus cereus", "assay": "Antibacterial activity against Bacillus cereus ATCC 14579 after 18 hrs", "assay_type": "functional", "conditions": "ATCC 14579, 18 h", "how_it_was_run": "as §1"}, "Escherichia coli [12]": {"system": "Escherichia coli", "assay": "Antibacterial activity against Escherichia coli ATCC 11775 after 18 hrs", "assay_type": "functional", "how_it_was_run": "as §1"}, "[13]": {"system": "Staphylococcus epidermidis", "assay": "Antibacterial activity against Staphylococcus epidermidis 155 after 18 hrs", "assay_type": "functional", "conditions": "Staphylococcus epidermidis, 155, 18 h", "how_it_was_run": "as §1"}, "Staphylococcus aureus [14]": {"system": "Staphylococcus aureus", "assay": "Antibacterial activity against Staphylococcus aureus ATCC 29213 after 18 hrs", "assay_type": "functional", "conditions": "ATCC 29213, 18 h", "how_it_was_run": "as §1"}, "Escherichia coli [15]": {"system": "Escherichia coli", "assay": "Antibacterial activity against Escherichia coli 700728 after 18 hrs", "assay_type": "functional", "conditions": "Escherichia coli, 700728, 18 h", "how_it_was_run": "as §1"}, "Klebsiella pneumoniae [16]": {"system": "Klebsiella pneumoniae", "assay": "Antibacterial activity against Klebsiella pneumoniae ATCC 13883 after 18 hrs", "assay_type": "functional", "conditions": "ATCC 13883, 18 h", "how_it_was_run": "as §1"}}}
{"smiles": "OC[C@H]1O[C@@H](Oc2cc(Cl)ccc2Oc2ccc(Cl)cc2Cl)[C@H](O)[C@@H](O)[C@@H]1O", "values": [{"measurement": "MIC", "setting": "Enterococcus faecium", "result": "> 256", "unit": "µg/mL"}, {"measurement": "MIC", "setting": "[1]", "result": "16 to 32", "unit": "µg/mL"}, {"measurement": "MIC", "setting": "Streptococcus pneumoniae", "result": 128, "unit": "µg/mL"}, {"measurement": "MIC", "setting": "Proteus vulgaris", "result": 64, "unit": "µg/mL"}, {"measurement": "MIC", "setting": "Escherichia coli [2]", "result": "8 to 64", "unit": "µg/mL"}, {"measurement": "MIC", "setting": "[3]", "result": 16, "unit": "µg/mL"}, {"measurement": "MIC", "setting": "[4]", "result": "16 to 32", "unit": "µg/mL"}, {"measurement": "MIC", "setting": "Pseudomonas aeruginosa", "result": "> 256", "unit": "µg/mL"}, {"measurement": "MIC", "setting": "Hafnia alvei", "result": 4, "unit": "µg/mL"}, {"measurement": "MIC", "setting": "Staphylococcus aureus [5]", "result": "4 to 8", "unit": "µg/mL"}, {"measurement": "MIC", "setting": "Streptococcus pyogenes", "result": 32, "unit": "µg/mL"}, {"measurement": "MIC", "setting": "Staphylococcus aureus [6]", "result": "4 to 8", "unit": "µg/mL"}, {"measurement": "MIC", "setting": "Citrobacter freundii", "result": 64, "unit": "µg/mL"}, {"measurement": "MIC", "setting": "Aeromonas hydrophila", "result": "> 256", "unit": "µg/mL"}, {"measurement": "MIC", "setting": "Salmonella enteritidis", "result": "16 to 32", "unit": "µg/mL"}, {"measurement": "MIC", "setting": "Proteus mirabilis", "result": 16, "unit": "µg/mL"}, {"measurement": "MIC", "setting": "Klebsiella aerogenes", "result": 32, "unit": "µg/mL"}, {"measurement": "MIC", "setting": "Klebsiella pneumoniae [7]", "result": 0.5, "unit": "µg/mL"}, {"measurement": "MIC", "setting": "Staphylococcus aureus [8]", "result": "4 to 8", "unit": "µg/mL"}, {"measurement": "MIC", "setting": "Staphylococcus aureus [9]", "result": "4 to 8", "unit": "µg/mL"}, {"measurement": "MIC", "setting": "Staphylococcus aureus [10]", "result": "4 to 8", "unit": "µg/mL"}, {"measurement": "MIC", "setting": "[11]", "result": 64, "unit": "µg/mL"}, {"measurement": "MIC", "setting": "Bacillus cereus", "result": 256, "unit": "µg/mL"}, {"measurement": "MIC", "setting": "Escherichia coli [12]", "result": "8 to 64", "unit": "µg/mL"}, {"measurement": "MIC", "setting": "[13]", "result": "8 to 16", "unit": "µg/mL"}, {"measurement": "MIC", "setting": "Staphylococcus aureus [14]", "result": "4 to 8", "unit": "µg/mL"}, {"measurement": "MIC", "setting": "Escherichia coli [15]", "result": "8 to 64", "unit": "µg/mL"}, {"measurement": "MIC", "setting": "Klebsiella pneumoniae [16]", "result": 0.5, "unit": "µg/mL"}]}
